Measurements reported in ChEMBL document CHEMBL1142623, “Phytotoxic compounds from the new coprophilous fungus guanomyces polythrix” (J Nat Prod, 2000).
Active and inactive are the calls of the source. The rule behind the calls is not given here.

How the values were obtained:
[1] = molecular target: Calmodulin (Bos taurus) (UniProt P62157); assay: Binding affinity to bovine brain calmodulin at 0.033 ug/mL after 1.5 hrs by electrophoretic mobility assay in presence of EGTA
Outline: (§1)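 Commercial spinach or bovine brain calmodulin, 2-µg samples, pretreated with compound for 1.5 h at 30 °C in presence of 1 mM CaCl2 or EGTA, then run on 15% polyacrylamide SDS-PAGE gels. Binding judged by shift in electrophoretic mobility relative to untreated calmodulin under the same condition (Ca2+ vs EGTA).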

[2] = molecular target: Calmodulin (Spinacia oleracea) (UniProt P04353); assay: Binding affinity to spinach calmodulin at 0.033 ug/mL after 1.5 hrs by electrophoretic mobility assay presence of EGTA; outline: as §1
[3] = molecular target: Calmodulin (Spinacia oleracea) (UniProt P04353); assay: Binding affinity to spinach calmodulin at 0.033 ug/mL after 1.5 hrs by electrophoretic mobility assay in presence of calcium chloride; outline: as §1
[4] = tested on: Echinochloa crus-galli; assay: Phytotoxicity against Echinochloa crusgalli assessed as inhibition of radicle elongation; assay type: functional, organism-based
Outline: (§2)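 Seedling radicle growth assay at 28 °C. Pure compounds tested at 1, 10 and 100 µg mL-1, with 2,4-D as positive control. Results analysed by ANOVA (p < 0.05). IC50 calculated by Probit analysis from percent radicle growth inhibition.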

[5] = molecular target: Calmodulin (Bos taurus) (UniProt P62157); assay: Binding affinity to bovine brain calmodulin at 0.033 ug/mL after 1.5 hrs by electrophoretic mobility assay in presence of calcium chloride
Outline: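 Bovine brain calmodulin (2 µg samples) pretreated with isolates at 0.033 µg/mL plus 1 mM CaCl2 for 1.5 h at 30 °C. Mobility then compared against untreated calmodulin on 15% polyacrylamide SDS-PAGE. A parallel condition used EGTA in place of Ca2+.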

[6] = tested on: Amaranthus hypochondriacus; assay: Phytotoxicity against Amaranthus hypochondriacus assessed as inhibition of radicle elongation; assay type: functional, organism-based; outline: as §2

Structure (SMILES): COc1cc(OC)c2c(O)c3c(c(OC)c2c1)O[C@@H](C)CC3=O
- Activity [1]: inactive
- Activity [2]: Active
- Activity [3]: Active
- IC50 [4]: 40 µM
- Activity [5]: Active
- IC50 [6]: 13 µM

Structure (SMILES): COc1cc(OC)c2c(O)c3c(cc2c1)O[C@@H](C)[C@H](C)C3=O
- Activity [1]: inactive
- Activity [2]: Active
- Activity [3]: Active
- IC50 [4]: 120 µM
- Activity [5]: Active
- IC50 [6]: 100 µM

Structure (SMILES): Cc1cc(O)c2c(c1)C(=O)c1cc(O)cc(O)c1C2=O [EMODIN]
- Activity [1]: inactive
- Activity [2]: Active
- Activity [3]: Active
- IC50 [4]: 20 µM
- Activity [5]: Active
- IC50 [6]: 130 µM

Structure (SMILES): COc1cc(OC)c2c(O)c3c(=O)c(C)c(C)oc3cc2c1
- Activity [1]: inactive
- Activity [2]: Active
- Activity [3]: Active
- IC50 [4]: 170 µM
- Activity [5]: Active
- IC50 [6]: 80 µM

Structure (SMILES): O=C(O)COc1ccc(Cl)cc1Cl [2,4-DICHLOROPHENOXYACETIC ACID]
- IC50 [4]: 880 µM
- IC50 [6]: 180 µM

Structure (SMILES): COC(=O)c1ccc(O)cc1 [METHYLPARABEN]
- Activity [1]: inactive
- Activity [2]: Active
- Activity [3]: Active
- IC50 [4]: 630 µM
- Activity [5]: Active
- IC50 [6]: 23 µM

Structure (SMILES): CC1=C2C(=CO[C@H](C)[C@H]2C)C(O)=C(C(=O)O)C1=O [CITRININ]
- Activity [1]: inactive
- Activity [2]: Active
- Activity [3]: Active
- IC50 [4]: 63 µM
- Activity [5]: Active
- IC50 [6]: 55 µM

Structure (SMILES): COc1cc(OC)c2c(O)c3c(=O)cc(C)oc3cc2c1 [RUBROFUSARIN B]
- Activity [1]: inactive
- Activity [2]: Active
- Activity [3]: Active
- IC50 [4]: 87 µM
- Activity [5]: Active
- IC50 [6]: 13 µM

Structure (SMILES): COc1cc(OC)c2c(O)c3c(c(OC)c2c1)O[C@@H](C)[C@H](C)C3=O
- Activity [1]: Active
- Activity [2]: Active
- Activity [3]: Active
- IC50 [4]: 61 µM
- IC50 [6]: 65 µM

Structure (SMILES): COc1cc(OC)c2c(O)c3c(cc2c1)O[C@@H](C)CC3=O
- Activity [1]: inactive
- Activity [2]: Active
- Activity [3]: Active
- IC50 [4]: 87 µM
- Activity [5]: Active
- IC50 [6]: 23 µM
